Source: ChEMBL document CHEMBL3351628, “2,4,5-Trisubstituted thiazole derivatives: a novel and potent class of non-nucleoside inhibitors of wild type and mutant HIV-1 reverse transcriptase” (Eur J Med Chem, 2014)
pIC50: −log10 of the molar value. Calls of active or inactive are those of the source. The calls are words filed in the database; no cut-off is given here.

Key:
[1] = tested on: Human immunodeficiency virus 1; assay: Antiviral activity against HIV1 harboring reverse transcriptase K103N/P225H double mutant infected in HEK293T cells transfected with plasmid VSV-G/pNL4-3.luc.R-E- assessed as inhibition of viral replication after 48 hrs by luciferase reporter gene assay; type: functional, organism-based, HEK-293T
Procedure, shortened: (§1)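 VSV-G-pseudotyped single-cycle virus: VSVG plasmid plus env-deficient pNL4-3.luc.R⁻E⁻ vector (wild type or RT-mutant) co-transfected into HEK 293T by calcium phosphate. Medium changed at 16 h, supernatant collected 48 h post-transfection, normalised by p24 ELISA to 0.2 ng p24/mL. HEK 293T targets seeded a day ahead; compound added 15 min before virus. Cells lysed 48 h post-infection, luciferase read. IC50 from dose–infectivity curves.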

[2] = tested on: Human immunodeficiency virus 1; assay: Antiviral activity against HIV1 harboring reverse transcriptase K103N/P225H double mutant infected in HEK293T cells transfected with plasmid VSV-G/pNL4-3.luc.R-E- assessed as inhibition of viral replication after 48 hrs by luciferase reporter gene assay relative HIV1; type: functional, HEK-293T
[3] = tested on: Human immunodeficiency virus 1; assay: Antiviral activity against HIV1 harboring reverse transcriptase K103N/G190A double mutant infected in HEK293T cells transfected with plasmid VSV-G/pNL4-3.luc.R-E- assessed as inhibition of viral replication after 48 hrs by luciferase reporter gene assay; type: functional, organism-based, HEK-293T; procedure, shortened: as §1
[4] = tested on: Human immunodeficiency virus 1; assay: Antiviral activity against HIV1 harboring reverse transcriptase K103N/G190A double mutant infected in HEK293T cells transfected with plasmid VSV-G/pNL4-3.luc.R-E- assessed as inhibition of viral replication after 48 hrs by luciferase reporter gene assay relative HIV1; type: functional, HEK-293T
[5] = tested on: Human immunodeficiency virus 1; assay: Antiviral activity against HIV1 harboring reverse transcriptase K103N/V108I double mutant infected in HEK293T cells transfected with plasmid VSV-G/pNL4-3.luc.R-E- assessed as inhibition of viral replication after 48 hrs by luciferase reporter gene assay; type: functional, organism-based, HEK-293T; procedure, shortened: as §1
[6] = tested on: Human immunodeficiency virus 1; assay: Antiviral activity against HIV1 harboring reverse transcriptase K103N/V108I double mutant infected in HEK293T cells transfected with plasmid VSV-G/pNL4-3.luc.R-E- assessed as inhibition of viral replication after 48 hrs by luciferase reporter gene assay relative HIV1; type: functional, HEK-293T
[7] = tested on: Human immunodeficiency virus 1; assay: Antiviral activity against HIV1 infected in 293T cells assessed as time of 50% failure; type: functional
[8] = tested on: Human immunodeficiency virus 1; assay: Antiviral activity against wild type HIV1 infected in HEK293T cells transfected with plasmid VSV-G/pNL4-3.luc.R-E- assessed as inhibition of viral replication after 48 hrs by luciferase reporter gene assay; type: functional, organism-based, HEK-293T; conditions: for pIC50: Human immunodeficiency virus 1, HEK-293T, 48 h, read-out: IC50; procedure, shortened: as §1
[9] = tested on: HEK-293T; assay: Cytotoxicity against HEK293T cells at 10 uM after 48 hrs; type: cell-based; conditions: human
Procedure, shortened: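 HEK 293T cells incubated 48 h with compound at final 10 μM under the antiviral culture conditions, without virus. Viability read with a cell proliferation assay kit.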

[10] = tested on: Human immunodeficiency virus 1; assay: Antiviral activity against HIV1 harboring reverse transcriptase K103N mutant infected in HEK293T cells transfected with plasmid VSV-G/pNL4-3.luc.R-E- assessed as inhibition of viral replication after 48 hrs by luciferase reporter gene assay; type: functional, organism-based, HEK-293T; procedure, shortened: as §1
[11] = tested on: Human immunodeficiency virus 1; assay: Antiviral activity against HIV1 harboring reverse transcriptase K103N mutant infected in HEK293T cells transfected with plasmid VSV-G/pNL4-3.luc.R-E- assessed as inhibition of viral replication after 48 hrs by luciferase reporter gene assay relative HIV1; type: functional, HEK-293T
[12] = tested on: Human immunodeficiency virus 1; assay: Antiviral activity against HIV1 harboring reverse transcriptase Y181C mutant infected in HEK293T cells transfected with plasmid VSV-G/pNL4-3.luc.R-E- assessed as inhibition of viral replication after 48 hrs by luciferase reporter gene assay; type: functional, organism-based, HEK-293T; procedure, shortened: as §1
[13] = tested on: Human immunodeficiency virus 1; assay: Antiviral activity against HIV1 harboring reverse transcriptase Y181C mutant infected in HEK293T cells transfected with plasmid VSV-G/pNL4-3.luc.R-E- assessed as inhibition of viral replication after 48 hrs by luciferase reporter gene assay relative HIV1; type: functional, HEK-293T
[14] = tested on: Human immunodeficiency virus 1; assay: Antiviral activity against HIV1 harboring reverse transcriptase […]/K103N double mutant infected in HEK293T cells transfected with plasmid VSV-G/pNL4-3.luc.R-E- assessed as inhibition of viral replication after 48 hrs by luciferase reporter gene assay; type: functional, organism-based, HEK-293T; procedure, shortened: as §1
[15] = tested on: Human immunodeficiency virus 1; assay: Antiviral activity against HIV1 harboring reverse transcriptase […]/K103N double mutant infected in HEK293T cells transfected with plasmid VSV-G/pNL4-3.luc.R-E- assessed as inhibition of viral replication after 48 hrs by luciferase reporter gene assay relative HIV1; type: functional, HEK-293T
[16] = tested on: Human immunodeficiency virus 1; assay: Antiviral activity against HIV1 harboring reverse transcriptase Y188L mutant infected in HEK293T cells transfected with plasmid VSV-G/pNL4-3.luc.R-E- assessed as inhibition of viral replication after 48 hrs by luciferase reporter gene assay; type: functional, organism-based, HEK-293T; procedure, shortened: as §1
[17] = tested on: Human immunodeficiency virus 1; assay: Antiviral activity against HIV1 harboring reverse transcriptase Y188L mutant infected in HEK293T cells transfected with plasmid VSV-G/pNL4-3.luc.R-E- assessed as inhibition of viral replication after 48 hrs by luciferase reporter gene assay relative HIV1; type: functional, HEK-293T
[18] = Retention time of the compound by HPLC analysis; type: physicochemical
[19] = tested on: Human immunodeficiency virus 1; assay: Antiviral activity against HIV1 at 10 uM; type: functional, organism-based
[20] = Human immunodeficiency virus 1, HEK-293T, 48 h

With `Cc1ccnc2c1NC(=O)c1cccnc1N2C1CC1` [NEVIRAPINE] the pIC50 ([1]; hek-293t) was 5.26, the “fold change (FC)” value [2] was 177 and the pIC50 [3, 20] was under 5.00. For the same compound, the “fold change (FC)” value [4] was over 322, the pIC50 ([5]; hek-293t) was 5.55 and the “fold change (FC)” value [6] was 90. For the same compound, the Time [7] was 8.3 h, the pIC50 [8] was 7.51 and the Activity [9] was “Non-toxic”. For the same compound, the pIC50 ([10]; hek-293t) was 4.79, the “fold change (FC)” value [11] was 519 and the pIC50 ([12]; hek-293t) was 4.18. The “fold change (FC)” value [13] was 2152, the pIC50 [14, 20] was 5.30 and the “fold change (FC)” value [15] was 161. The pIC50 [16, 20] was under 5.00 and the “fold change (FC)” value [17] was over 322.

In the case of `COc1ccc(-c2nc(NCc3ccc(O)cc3)sc2Cc2ccccc2)cc1`, the Retention_time [18] was 16.52 min, the pIC50 [8] was 6.19 and the Activity [9] was “Non-toxic”. The pIC50 [10, 20] was 5.08, the “fold change (FC)” value [11] was 13 and the pIC50 [12, 20] was 5.18. For the same compound, the “fold change (FC)” value [13] was 10.

For `COc1ccc(-c2nc(NCc3ccc(N(C)C)cc3)sc2Cc2ccccc2)cc1`, the Retention_time [18] was 33.97 min, the pIC50 [8] was 6.06 and the Activity [9] was “Non-toxic”. The pIC50 [10, 20] was 4.18, the “fold change (FC)” value [11] was 76 and the pIC50 [12, 20] was 4.15. The “fold change (FC)” value [13] was 82.

With `COc1ccc(CNc2nc(-c3ccc(F)cc3F)c(Cc3ccccc3)s2)cc1` the pIC50 [1, 20] was 5.44, the “fold change (FC)” value [2] was 56.1 and the pIC50 [3, 20] was 6.40. For the same compound, the “fold change (FC)” value [4] was 6.3, the pIC50 [5, 20] was 5.74 and the “fold change (FC)” value [6] was 28.8. It also gave a Retention_time [18] of 17.37 min, a Time [7] of 8.6 h and a pIC50 [8] of 7.19. For the same compound, the Activity [9] was “Non-toxic”, the pIC50 [10, 20] was 6.39 and the “fold change (FC)” value [11] was 6.4. The pIC50 [12, 20] was 5.84, the “fold change (FC)” value [13] was 22.8 and the pIC50 [14, 20] was 5.27. The “fold change (FC)” value [15] was 83.8, the pIC50 [16, 20] was under 5.00 and the “fold change (FC)” value [17] was over 156.

`Cc1nnc(C(=O)NC(C)(C)c2nc(C(=O)NCc3ccc(F)cc3)c(O)c(=O)n2C)o1` [RALTEGRAVIR] showed a Time [7] of 12 h.

With `COc1ccc(CNc2nc(-c3ccccc3Cl)c(Cc3ccccc3)s2)cc1` the pIC50 [1, 20] was 6.11, the “fold change (FC)” value [2] was 17 and the pIC50 [3, 20] was 5.38. The “fold change (FC)” value [4] was 90.9, the pIC50 [5, 20] was 6.09 and the “fold change (FC)” value [6] was 17.8. For the same compound, the Retention_time [18] was 26.43 min, the Time [7] was 9 h and the pIC50 [8] was 7.34. The Activity [9] was “Non-toxic”, the pIC50 [10, 20] was 6.62 and the “fold change (FC)” value [11] was 5.2. For the same compound, the pIC50 [12, 20] was 6.10, the “fold change (FC)” value [13] was 17.2 and the pIC50 [14, 20] was 5.29. For the same compound, the “fold change (FC)” value [15] was 111, the pIC50 [16, 20] was under 5.00 and the “fold change (FC)” value [17] was over 217.

With `COc1ccc(CNc2nc(-c3ccccc3F)c(Cc3ccccc3)s2)cc1` the pIC50 [1, 20] was 5.32, the “fold change (FC)” value [2] was 77.6 and the pIC50 [3, 20] was 6.80. The “fold change (FC)” value [4] was 2.6, the pIC50 [5, 20] was 5.33 and the “fold change (FC)” value [6] was 76.3. For the same compound, the Retention_time [18] was 24.29 min, the Time [7] was 8.6 h and the pIC50 [8] was 7.21. The Activity [9] was “Non-toxic”, the pIC50 [10, 20] was 6.27 and the “fold change (FC)” value [11] was 8.7. The pIC50 [12, 20] was 5.90, the “fold change (FC)” value [13] was 20.3 and the pIC50 [14, 20] was 5.28. The “fold change (FC)” value [15] was 84.5, the pIC50 [16, 20] was under 5.00 and the “fold change (FC)” value [17] was over 161.

`Cc1cn([C@H]2C[C@H](N=[N+]=[N-])[C@@H](CO)O2)c(=O)[nH]c1=O` [ZIDOVUDINE] showed a Time [7] of 7.7 h.

In the case of `COc1ccc(CNc2nc(-c3cc(OC)ccc3OC)c(Cc3ccccc3)s2)cc1`, the Retention_time [18] was 18.55 min, the pIC50 [8] was 5.21 and the Activity [9] was “Non-toxic”.

For `COc1ccc(CNc2nc(-c3ccccc3)c(Cc3ccc(C#N)cc3)s2)cc1`, the Retention_time [18] was 17.21 min, the pIC50 [8] was 5.32 and the Activity [9] was “Non-toxic”.

With `COc1ccc(CNc2nc(-c3ccc(OC)cc3)c(Cc3ccc([N+](=O)[O-])cc3)s2)cc1` the Retention_time [18] was 26.68 min, the pIC50 [8] was under 5.00 and the Activity [9] was “Non-toxic”.

With `COc1ccc(-c2nc(/N=C/c3ccc(F)cc3)sc2Cc2ccccc2)cc1` the Retention_time [18] was 14.58 min, the pIC50 [8] was under 5.00 and the Activity [9] was “Non-toxic”.

For `COc1ccc(CN(C)c2nc(-c3ccc(OC)cc3)c(Cc3ccccc3)s2)cc1`, the Retention_time [18] was 47.61 min, the pIC50 [8] was 6.43 and the Activity [9] was “Non-toxic”.

With `COc1ccc(CNc2nc(-c3ccc(OC)cc3)c(Cc3ccccc3)s2)cc1` the Retention_time [18] was 29.14 min, the pIC50 [8] was 6.51 and the Activity [9] was “Non-toxic”.

For `COc1ccc(-c2nc(NCc3ccccc3)sc2Cc2ccccc2)cc1`, the Retention_time [18] was 28.1 min, the pIC50 [8] was 6.19 and the Activity [9] was “Non-toxic”.

In the case of `COc1ccc(-c2nc(N(C)C)sc2Cc2ccccc2)cc1`, the Retention_time [18] was 35.28 min, the inhibition [19] was “inactive” and the IC50 ([8]; hek-293t) was “Not Active”. The Activity [9] was “Non-toxic”.

In the case of `O=C1Nc2ccc(Cl)cc2[C@@](C#CC2CC2)(C(F)(F)F)O1` [EFAVIRENZ], the pIC50 ([1]; hek-293t) was 6.80, the “fold change (FC)” value [2] was 154 and the pIC50 ([3]; hek-293t) was 7.25. The “fold change (FC)” value [4] was 538, the pIC50 ([5]; hek-293t) was 7.08 and the “fold change (FC)” value [6] was 79.8. For the same compound, the Time [7] was 8.8 h, the pIC50 [8] was 9.08 and the Activity [9] was “Non-toxic”. For the same compound, the pIC50 ([10]; hek-293t) was 7.23, the “fold change (FC)” value [11] was 56 and the pIC50 ([12]; hek-293t) was 8.25. For the same compound, the “fold change (FC)” value [13] was 5.4, the pIC50 ([14]; hek-293t) was 5.60 and the “fold change (FC)” value [15] was 2394. The pIC50 ([16]; hek-293t) was 6.32 and the “fold change (FC)” value [17] was 461.5.
